Published values from different studies.
Lines come from different studies, so protocols differ.
MAK: Serine/threonine-protein kinase MAK (MAK, Homo sapiens, UniProt P20794)
MTNR1B: Melatonin receptor type 1B (MTNR1B, Homo sapiens, UniProt P49286)
PDE4D: 3',5'-cyclic-AMP phosphodiesterase 4D (PDE4D, Homo sapiens, UniProt Q08499)

SMILES | target | test | test system | setting | measurement | result
O=C1C[C@@H]2OCC=C3CN4CC[C@]56c7ccccc7N1[C@H]5[C@H]2[C@H]3C[C@H]46 | Cyclin-dependent kinase 7, with cyclin H (CDK7, Homo sapiens, UniProt P50613) | enzyme activity, inhibitor, ADP detection | – | 10 µM | inhibition | 38.1%
Nc1ncc(-c2nc(N3CCOCC3)nc(N3CCOCC3)n2)c(C(F)F)n1 | MAK | binding, competition with immobilised ligand | – | 10 µM | remaining binding | 100%
COc1ccc2[nH]cc(CCNC(=O)CI)c2c1 | MTNR1B | cAMP, agonist, TR-FRET | CHO-K1 | 20 min | Emax | 103%
Cc1nn(C)cc1-c1nc2c(N3CCN(Cc4ccc(Cl)cc4)CC3)c(Cl)cnc2[nH]1 | MAK | binding, competition with immobilised ligand | – | 1 µM | remaining binding | 85%
COc1ccc2cccc(C(CO)CNC(=O)CF)c2c1 (stereo not shown) | MTNR1B | cAMP, agonist, TR-FRET | CHO-K1 | 20 min | Emax | 93%
COc1ncccc1-c1cnn2ccc(N3CCN(C(=O)OC(C)C)CC3)nc12 | Non-receptor tyrosine-protein kinase TNK1 (TNK1, Homo sapiens, UniProt Q13470) | binding, competition with immobilised ligand | – | 1 µM | remaining binding | 100%
CN[C@@H](C)[C@H](O)c1ccccc1 | PDE4D | enzyme activity, inhibitor, radiometric | – | 50 µM | inhibition | -7.03%
CC(=O)O[C@H]1C[C@H]2[C@@H]([C@H](OC(C)=O)C[C@@H]3CC(NCCCNc4ccnc5cc(Cl)ccc45)CC[C@@]32C)[C@@H]2CC[C@H]([C@H](C)CCCNCCCNc3ccnc4cc(Cl)ccc34)[C@@]12C (mixture of isomers) | Botulinum neurotoxin type A, protease (Clostridium botulinum, UniProt P0DPI0) | enzyme activity, inhibitor | – | 10 µM | inhibition | 99%
O=C(O)c1cc(O)c2c(c1)C(=O)c1cccc(O)c1C2=O | PDE4D | enzyme activity, inhibitor, radiometric | – | 50 µM | inhibition | 9.01%
CN[C@]1(c2ccccc2Cl)CCCCC1=O | Mitogen-activated protein kinase 1 (MAPK1, Homo sapiens, UniProt P28482) | enzyme activity, inhibitor | – | 30 µM | inhibition | -3%
